Measured values as given in the EternaBench riboswitch data.

Tested on: MS2 coat protein
Test: apparent Kd, MS2 coat protein; higher = weaker binding; RNA-MaP array; FMN 200 µM where present
Summary of the method: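 Each design was made on Illumina sequencing-chip clusters by stalled E. coli RNA polymerase and titrated with SNAP-549-labelled MS2 coat protein from 0.7 or 1.5 nM, doubling to 3 µM, in the absence and then the presence of constant ligand. The buffer was 100 mM Tris-HCl pH 7.5, 80 mM KCl, 4 mM MgCl2, BSA, DTT, yeast tRNA and Tween-20. The apparent Kd is the median of filtered per-cluster fits of binding curves, with green signal normalised to red-channel RNA signal and control-cluster median Fmax.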

[1] = designed as: OFF switch for flavin mononucleotide, no ligand
[2] = ligand present: flavin mononucleotide, designed as: OFF switch for flavin mononucleotide
[3] = designed as: ON switch for flavin mononucleotide, no ligand
[4] = ligand present: flavin mononucleotide, designed as: ON switch for flavin mononucleotide

Row | Sequence | apparent Kd [1] [nM] | apparent Kd [2] [nM] | apparent Kd [3] [nM] | apparent Kd [4] [nM]
1 | GUCAGCUCGUGAGGAUAUACAACACUGCUUCGGCAGUGUAUUAUGAUCACAUGAGGAUCACCCAUGUAGAAGGCACGAGCUGAU | 29.3 | 230 | – | –
2 | GUCAGCUCGUGAGGAUAUACAACACUGCUUCGGCAGUGUUUUAAGAUCACAUGAGGAUCACCCAUGUAGAAGGCACGAGCUGAU | 6.29 | 44 | – | –
3 | GUCAGCUCGUGAGGAUAUACACCACUGCUUCGGCAGUGUAUUAAGAUCACAUGAGGAUCACCCAUGUAGAAGGCACGAGCUGAU | 14.5 | 255 | – | –
4 | GUCAGCUCGUGAGGAUAUACAUCACUGCUUCGGCAGUGUAUUAAGACAACAUGAGGAUCACCCAUGUAGAAGGCACGAGCUGAU | 16.9 | 20.4 | – | –
5 | GUCAGCUCGUGAGGAUAUACAUGUGCUGGAGACAGCACUAUUAUGUUCACAUGAGGAUCACCCAUGUAGAAGGCACGAGCUGAU | 16.8 | 20.9 | – | –
6 | GUCAGCUCGUGAGGAUAUACAUGUGCUGGAUACAGCACUAUUAUGUUCACAUGAGGAUCACCCAUGUAGAAGGCACGAGCUGAU | 16.2 | 21.7 | – | –
7 | GUCAUCAAUGAAGGAUAUCUAUGUCCAACAUGAGGAUCACCCAUGUUGAGGAUUACCUAUGUGUAGGAGAAGGUCAAUAUAACU | – | – | 8.01 | 6.91
8 | GUCAUGUGAGGAUAUGUAUUGCGCAUGCCGAAAACAUGGCGGCAGAAGGCACAUGAGGAUCACCCAUGUGGGUU | 62.7 | 34.4 | – | –
9 | GUCCUCCGUGCCCUUAACGCACAUGAGGAUCACCCAUGUAGGAGAAGGGCCCAACAAAUCAAAGGGCAGGAUAUCCAAAUCAUG | 75.1 | 18.9 | – | –
10 | GUCCUCUCUGAGGAUAUUAUCCGGUCCGAUUGAUAAGAAGGCAGUACAUGAGGAUCACCCAUGUGGGUCGUCUG | 37.4 | 111 | – | –
11 | GUCGGAAACGACAAAAGUAGCAUACGAGAAGGUUGAUCCAAGACAUGAGGAUCACCCAUGUAGUUAGAGGAUAUUGGAUGCUAC | – | – | 163 | 116
12 | GUCGGAAACGACAAAAGUAUGGAUCCAGAAGGCAUGAACAUGAGGAUCACCCAUGUCUAAAGAUAUGAGGAUAUGGAUCCAUAC | – | – | 6.66 | 4.44
13 | GUCGGAAACGACAAACGUAGCAUACGAGAAGGCUGAUCCACGACAUGAGGAUCACCCAUGUAGUUAGAGGAUAUUGGAUGCUAC | – | – | 54.7 | 11.3
14 | GUCGGAAACGACAAAGUAGCAUAGGAGGAUAUUCAUUAAAACAUGAGGAUCACCCAUGUAAAUUGGGAGAAGGCCUAUGCUACA | – | – | 17.8 | 5.26
15 | GUCGUGCGGCUUUGCUGUACGAGUACAUGAGGAUCACCCAUGUAGGAUAUGGUUCGUUUUGCGUGCCAGAAGGGCGUGCGUUGU | 25.5 | 24.8 | – | –
16 | GUCGUGUGAGGAUAUGAUUAUUAGGCGGGAUUGCGACUGCUUCAGAAGGCACAUGAGGAUCACCCAUGUAUGAA | 11.4 | 39 | – | –
17 | GUCGUGUGAGGAUAUGAUUUUUCGGCGGGAUUGCGACUGCUUCAGAAGGCACAUGAGGAUCACCCAUGUAUGUC | 10.7 | 25.5 | – | –
18 | GUCGUGUUAGGAUAUGGCAACGGCUACGAAAGUAGUUGUUGUUAGAAGGAACAUGAGGAUCACCCAUGUAUGAC | 38 | 101 | – | –
19 | GUCUGACAUGAGGAUCACCCAUGUAUUCGAGCAUGAGGAUAUAUGACUCGUCAUCGGCGGAUAGAAGGCAUGGUUG | – | – | 169 | 192

Row | Sequence | apparent Kd [1] [nM] | apparent Kd [2] [nM] | apparent Kd [3] [nM] | apparent Kd [4] [nM]
20 | GUGAAGUGAGGAUAUACGAGAGAGGCUGAACCGGACGAGAAGUAGAAGGCACAUGAGGAUCACCCAUGUAAGGA | 33 | 32.1 | – | –
21 | GUGAAGUGAGGAUAUACGAGAGAGGCUGAACCGGACGAGAAGUAGAAGGCACAUGAGGAUCACCCAUGUACGGG | – | 236 | – | –
22 | GUGAGGUAAGGAUAUAGUAGUGAAGGUAAAAUAUGAGAAUGCUAGAAGGUACAUGAGGAUCACCCAUGUUAGGG | 211 | 203 | – | –
23 | GUGAGGUCAGGAUAUGCAUGGCGGGACUUGCGUCGUGGCGUGGAGAAGGGACAUGAGGAUCACCCAUGUGGAGC | 55.6 | 59.1 | – | –
24 | GUGAGGUCAGGAUAUGCAUGGCGGGACUUGCGUCGUGGCGUGGAGAAGGGACAUGAGGAUCACCCAUGUGGAGU | 87.6 | 49.5 | – | –
25 | GUGAGUAGUCAGGAUAUGCUGUACAAAAGUACAGCAGAAGGGAUUACAUGAGGAUCACCCAUGUUAUCUUCAUG | 185 | 510 | – | –
26 | GUGAUCCCGGUUAGGAUAUUAGUGAUGUACACCUCUGAGAAGGGACAUGAGGAUCACCCAUGUCGCCUUGAAAC | 17.7 | 22.6 | – | –
27 | GUGCAACAUGAGGAUCACCCAUGUCAGGAUAUGCGAAUUUCAUCAAAAGAUGAAAUUUGCAGAAGGGACUGCAC | 19 | 22.8 | – | –
28 | GUGCACAUUCGAGGAUAUCGGAGAGAGAUCCUUCGAGAAGGCGAUUCAUGCUGUGUUAUUCUGGACAUGAGGAUCACCCAUGUG | – | – | 326 | 172
29 | GUGCAGAUGUAAGGAUAUCGACUGGAAUACAGUCGAGAAGGUACAUGAGGAUCACCCAUGUAAAUGAAAGAUAAUAAACUGCAC | 15.3 | 26.1 | – | –
30 | GUGCCGAACCUAGGAUAUCUUAUCGGGUUCCGCCGUGGCUUAGCGACAUGAGGAUCACCCAUGUAAGAGAAGGAGGUGGUGGAG | 299 | 259 | – | –
31 | GUGCCUAACUAGAAGGCCCAAUGCAAAGCAUAGGGAGGAUAUGGGUUUAAUAAAUAAACAUGAGGAUCACCCAUGUGGCACAAA | – | – | 45.5 | 10.1
32 | GUGCCUAACUAGAAGGCCGUAUGCAAAGCAUACGGAGGAUAUGGGUUCCGGAAACGGACAUGAGGAUCACCCAUGUGGCACAAA | – | – | 80.4 | 10.6
33 | GUGCCUUAUGAGAAGGCGAUCAUGAAACAUGAUCGAGGAUAUCAUGUAAACAUGAGGAUCACCCAUGUAUGGGUAUUAUGGUAC | – | – | 547 | 55.5
34 | GUGCCUUGGGAGAAGGUUACAUGCAAAGCAUUUAAAGGAUAUUCAUACCGGAAACGGACAUGAGGAUCACCCAUGUGGCACAAA | – | – | 870 | 145
35 | GUGCGAGGCUAGGAUAUUGUGGGUUUUUGUCUGCGAGAAGGAGCCACAUGAGGAUCACCCAUGUGGUGUUGCUC | 64.4 | 294 | – | –
36 | GUGCGGUAGGAGAAGGACGGAGGCUUCUUUUCAUACAUGAGGAUCACCCAUGUAGGAUAUCCUACCUCACGCGGCCUACUUCUG | 5.22 | 5.06 | – | –
37 | GUGCUGCAGCUGUGCACGAGACAUGAGGAUCACCCAUGUGACAGAAGGGACUUGUUAAAGGUAGGUCAGGAUAUGUCUUAAAAG | – | – | 107 | 37.3
38 | GUGGUCAGACAUGAGGAUCACCCAUGUGGAAUAAAUAACACACAGGAUAUCUAAUAUAAAAUAUAAGAGAAGGGUGGAUUGGUG | – | – | 273 | 182

Row | Sequence | apparent Kd [1] [nM] | apparent Kd [2] [nM] | apparent Kd [3] [nM] | apparent Kd [4] [nM]
39 | GUGGUCAGACAUGAGGAUCACCCAUGUGGAAUAAAUAACACACAGGAUAUGUAAUAUAAAAUAUAACAGAAGGGUGGAUUGGUG | – | – | 352 | 181
40 | GUGGUCAGACAUGAGGAUCACCCAUGUGGAAUAAAUAAGGGACAGGAUAUUCAAUAUAGGAUAUAGAAGAAGGGUUGGUUGGUG | – | – | 96.1 | 125
41 | GUGGUGCUAAAGAAGCACAUGAGGAUCACCCAUGUGCCGACACAGGAUAUCGACCGCGUUGGCGUCGAGAAGGGUGAGCCUACU | – | – | 63.4 | 34.4
42 | GUGUACAGAGGAUAUACAAGAGGAGUUACGAAAGUAACUUCACAUGAGGAUCACCCAUGUAGAAGGCUGUACAC | 24.6 | 39.5 | – | –
43 | GUGUACAGAGGAUAUACACGAAUCUAGCGAAGCUAGGUUUGACAUGAGGAUCACCCAUGUAGAAGGCUGUACAC | 16.1 | 24.2 | – | –
44 | GUGUACAGAGGAUAUACAUAAGCAUGGAAACAUGCAACCUCACAUGAGGAUCACCCAUGUAGAAGGCUGUACAC | 161 | 65.3 | – | –
45 | GUGUACAGAGGAUAUACUCGAAUCUAGCGAAGCUAGGUUUGACAUGAGGAUCACCCAUGUAGAAGGCUGUACAC | 14.6 | 18.9 | – | –
46 | GUGUACGGAGGAUAUAUGUGGGCAGGCUGACCUGCAGCUUCACAUGAGGAUCACCCAUGUAGAAGGCUGUACAC | 22.7 | 114 | – | –
47 | GUGUGUUGCGGGCAGGAUAUGUAUUUGAGUACAUGAGGAUCACCCAUGUGCGCCUGUUUCAGGCGACAGAAGGGCCUAUCGCGAC | – | – | 159 | 30.9
48 | GUGUUACAUGAGGAUCACCCAUGUUGUUUUAGAUAAGGAUAUAUGGUAACGAGAGAAAUAAUAGAAGGUAUUAGGC | – | – | 33.4 | 23.1
49 | GUUAAACAUGAGGAUCACCCAUGUAAGGAUAUGCUGCGGUCGCGAUGAAGUGACUGCAGCAGAAGGUACAAUUG | 109 | 75.9 | – | –
50 | GUUAAGGUAGGAUAUACGAUAAUAUAGGGUAGAGAUAUAACACAUGAGGAUCACCCAUGUAGAAGGACCAAUUG | 25.3 | 75.2 | – | –
51 | GUUAGACAUGAGGAUCACCCAUGUGAGGAUAUGAUGCGAAUAAAGAAUGAAGUAAGCAUCAGAAGGCACAUAUG | 267 | 381 | – | –
52 | GUUAUAGGAGGAUAUACAUGAGGAUCACCCAUGUCUCACCCAUGGCAACGAACCUAUUGUAGAAGGCUUGAAGA | 74.5 | 182 | – | –
53 | GUUAUUAACAAGAAGGCAUACAUGAGGAUCACCCAUGUUCUACAUGGAUAAUGAGGAUAUUGCUAAUACAUGAGGAUCACCCAU | 48.8 | 53.8 | – | –
54 | GUUCUGCUAGGAUAUGCAUCAACGGGAUAGCCUACGCGGAAACAUGAGGAUCACCCAUGUAGAAGGAGCUGAAC | 30.3 | 30.6 | – | –
55 | GUUCUUCCUGUGAGGAUAUCCAUGUUUCGGUUUGUGGAGAAGGUACAUGAGGAUCACCCAUGUCACCCGCGUUU | 14.1 | 15.8 | – | –
56 | GUUGCACAAGUUAACAUGAGGAUCACCCAUGUCAAAAGACAUGAGGAUAUGGAUCUGAAGAAGAUCCAGAAGGCAUAAUGCUAA | – | – | 796 | 117
